Measurements: ChEMBL document CHEMBL1949512, “RO4383596, an orally active KDR, FGFR, and PDGFR inhibitor: synthesis and biological evaluation” (Bioorg Med Chem, 2005)

Columns and labels:
[1] = Volume of distribution at steady state in Wistar rat at 5 mg/kg, iv; assay type: ADME, organism-based; parameters: dose 5 mg/kg, route intravenous; settings: in vivo, read-out: Vdss
How it was run: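 Single 5 mg/kg iv dose to Wistar rats via femoral arterial catheter, vehicle 2% DMA, 10% PEG400, 88% of 40% HPBCD in water, 2.5 mL/kg. Jugular blood at 1, 7, 15, 30 min and 1, 3, 6, 12, 24 h; plasma by LC-MS/MS. Vdss by non-compartmental analysis per animal, averaged.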

[2] = AUC in athymic nude mouse at 50 mg/kg, po; assay type: ADME, organism-based; parameters: dose 50 mg/kg, route oral; settings: plasma
How it was run: (§1)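 Athymic nude mice received one dose, either iv 10 mg/kg in 2% DMA/10% PEG400/88% of 40% HPBCD in water, or po 50 mg/kg in 2% Klucel LF/0.1% Tween 80. Retro-orbital or terminal cardiac blood was drawn from 1 min (iv) or 5 min (po) to 24 h into EDTA. Plasma was analysed by LC-MS/MS. Composite parameters were obtained by non-compartmental analysis, with AUC extrapolated to infinity.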

[3] = Tmax in C57/BL6 mouse at 50 mg/kg, po bid for 5 days; assay type: ADME, organism-based; parameters: dose 50 mg/kg, route oral; settings: in vivo
How it was run: (§2)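 Female C57/BL6 mice were dosed orally twice daily for 5 days with a suspension in 2% Klucel LF/0.1% Tween 80 in water. Six mice per dose were split into two subgroups of three, each sampled at alternate time points. Retro-orbital blood was taken at 0, 1, 4 and 8 h post-dose into EDTA, and plasma was analysed by LC-MS/MS. Parameters come from mean concentrations; AUC0–8h by linear trapezoidal rule; Cmax and Tmax as observed.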

[4] = system: Mus musculus; assay: Antiangiogenic activity in C57/BL6 mouse cornea assessed as inhibition of VEGF-induced angiogenesis at 50 mg/kg, po bid for 7 days by corneal pocket assay relative to control; assay type: functional; settings: 168 h
How it was run: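 VEGF-impregnated pellets were implanted in corneas of female C57/BL6 mice aged 5–7 weeks. Oral twice-daily dosing started the same day and ran 7 days. The area of vascularization was then quantitated relative to animals given vehicle (2% Klucel LF, 0.1% Tween 80 in water).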

[5] = molecular target: Protein kinase C alpha type (Homo sapiens, UniProt P17252); assay: Inhibition of PKCalpha by IMAP assay
How it was run: (§3)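 IMAP fluorescence-polarization assay, in which phosphorylated fluorescent peptide substrates bind immobilized metal beads. Reactions ran at ATP three times Km.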

[6] = Tmax in C57/BL6 mouse at 25 mg/kg, po bid for 5 days; assay type: ADME, organism-based; parameters: dose 25 mg/kg, route oral; settings: in vivo; how it was run: as §2
[7] = system: Mus musculus; assay: Dose normalized AUC in C57/BL6 mouse at 50 mg/kg, po bid for 5 days; assay type: ADME, organism-based; parameters: dose 50 mg/kg, route oral; settings: in vivo, 120 h; how it was run: as §2
[8] = Half life in athymic nude mouse at 10 mg/kg, iv; assay type: ADME, organism-based; parameters: dose 10 mg/kg, route intravenous; settings: in vivo; how it was run: as §1
[9] = system: Mus musculus; assay: Antiangiogenic activity in C57/BL6 mouse cornea assessed as inhibition of bFGF-induced angiogenesis at 50 mg/kg, po bid for 5 days by corneal pocket assay relative to control; assay type: functional; settings: 120 h
How it was run: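 bFGF-impregnated pellets were implanted in corneas of female C57/BL6 mice aged 5–7 weeks. Oral dosing twice daily began the same day for 5 days. The neovascularized area was quantitated against vehicle-treated animals (2% Klucel LF, 0.1% Tween 80 in water).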

[10] = molecular target: Vascular endothelial growth factor receptor 2 (Homo sapiens, UniProt P35968); assay: Inhibition of human recombinant EE-tagged intracellular domain of KDR using biotin-EEEEYFELVAKKKK as substrate by HTRF assay
[11] = Cmax in C57/BL6 mouse at 50 mg/kg, po bid for 5 days; assay type: ADME, organism-based; parameters: dose 50 mg/kg, route oral; settings: in vivo; how it was run: as §2
[12] = Half life in Wistar rat at 5 mg/kg, iv; assay type: ADME, organism-based; parameters: dose 5 mg/kg, route intravenous; settings: in vivo
How it was run: (§4)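 Wistar rats received one dose, either iv 5 mg/kg via femoral arterial catheter (2% DMA/10% PEG400/88% of 40% HPBCD) or po 50 mg/kg (2% Klucel LF/0.1% Tween 80). Blood came from an implanted jugular catheter, up to 24 h (iv) or 48 h (po), into EDTA. Plasma LC-MS/MS; individual non-compartmental parameters were averaged.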

[13] = AUC in Wistar rat at 5 mg/kg, iv; assay type: ADME, organism-based; parameters: dose 5 mg/kg, route intravenous; settings: plasma; how it was run: as §4
[14] = Oral bioavailability in Wistar rat at 50 mg/kg; assay type: ADME, organism-based; settings: in vivo; how it was run: as §4
[15] = Tmax in […] mouse at 100 mg/kg, po; assay type: ADME, organism-based; parameters: dose 100 mg/kg, route oral; settings: in vivo
How it was run: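 A separate group of female mice received one 100 mg/kg oral dose. Median PK parameters were calculated for that cohort.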

[16] = AUC in C57/BL6 mouse at 50 mg/kg, po bid for 5 days; assay type: ADME, organism-based; parameters: dose 50 mg/kg, route oral; settings: plasma; how it was run: as §2
[17] = system: Mus musculus; assay: Dose normalized AUC in C57/BL6 mouse at 100 mg/kg, po bid for 5 days; assay type: ADME, organism-based; parameters: dose 100 mg/kg, route oral; settings: in vivo, 120 h; how it was run: as §2
[18] = molecular target: Cyclin-dependent kinase 1/cyclin B1 (Homo sapiens, UniProt P06493); assay: Inhibition of CDK1/cyclin B by IMAP assay; assay type: protein-complex assay; how it was run: as §3
[19] = AUC in C57/BL6 mouse at 25 mg/kg, po bid for 5 days; assay type: ADME, organism-based; parameters: dose 25 mg/kg, route oral; settings: plasma; how it was run: as §2
[20] = molecular target: Tyrosine-protein kinase Fyn (Homo sapiens, UniProt P06241); assay: Inhibition of Fyn by IMAP assay
How it was run: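 IMAP fluorescence-polarisation assay: kinase activity read as phosphorylated fluorescent peptide substrate binding preferentially to immobilised metal beads. Reactions run with ATP at three times the Km.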

[21] = Clearance in Wistar rat at 5 mg/kg, iv; assay type: ADME, organism-based; parameters: dose 5 mg/kg, route intravenous; settings: in vivo; how it was run: as §4
[22] = molecular target: Protein kinase C delta type (Homo sapiens, UniProt Q05655); assay: Inhibition of PKCdelta by IMAP assay; how it was run: as §3
[23] = Cmax in Wistar rat at 50 mg/kg, po; assay type: ADME, organism-based; parameters: dose 50 mg/kg, route oral; settings: in vivo; how it was run: as §4
[24] = AUC in C57/BL6 mouse at 100 mg/kg, po bid for 5 days; assay type: ADME, organism-based; parameters: dose 100 mg/kg, route oral; settings: plasma; how it was run: as §2
[25] = system: HUVEC; assay: Antiangiogenic activity in HUVEC assessed as inhibition of VEGF-induced cell proliferation; settings: Homo sapiens
[26] = system: MDA-MB-435; assay: Antiproliferative activity against human MDA-MB-435 cells
[27] = molecular target: Epidermal growth factor receptor (Homo sapiens, UniProt P00533); assay: Inhibition of human recombinant His-tagged intracellular domain of EGFR using biotin-EEEEYFELV as substrate by HTRF assay
[28] = molecular target: Fibroblast growth factor receptor (Homo sapiens, UniProt P22607+P11362+P22455+P21802); assay: Inhibition of human recombinant GST-tagged intracellular domain of FGFR using biotin-EEEEYFELV as substrate by HTRF assay
[29] = molecular target: Mitogen-activated protein kinase 1 (Homo sapiens, UniProt P28482); assay: Inhibition of ERK2 by IMAP assay; how it was run: as §3
[30] = Cmax in C57/BL6 mouse at 25 mg/kg, po bid for 5 days; assay type: ADME, organism-based; parameters: dose 25 mg/kg, route oral; settings: in vivo; how it was run: as §2
[31] = Tmax in athymic nude mouse at 50 mg/kg, po; assay type: ADME, organism-based; parameters: dose 50 mg/kg, route oral; settings: in vivo
How it was run: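 Athymic nude mice, single oral dose 50 mg/kg in 2% Klucel LF, 0.1% Tween 80 in water, 0.2 mL. Retro-orbital or terminal cardiac blood at 5, 15, 30 min and 1, 2, 4, 8, 16, 24 h; EDTA plasma by LC-MS/MS. Composite parameters; Tmax read from mean concentration–time profile.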

Sequence of Tyrosine-protein kinase Fyn (P06241 whole entry): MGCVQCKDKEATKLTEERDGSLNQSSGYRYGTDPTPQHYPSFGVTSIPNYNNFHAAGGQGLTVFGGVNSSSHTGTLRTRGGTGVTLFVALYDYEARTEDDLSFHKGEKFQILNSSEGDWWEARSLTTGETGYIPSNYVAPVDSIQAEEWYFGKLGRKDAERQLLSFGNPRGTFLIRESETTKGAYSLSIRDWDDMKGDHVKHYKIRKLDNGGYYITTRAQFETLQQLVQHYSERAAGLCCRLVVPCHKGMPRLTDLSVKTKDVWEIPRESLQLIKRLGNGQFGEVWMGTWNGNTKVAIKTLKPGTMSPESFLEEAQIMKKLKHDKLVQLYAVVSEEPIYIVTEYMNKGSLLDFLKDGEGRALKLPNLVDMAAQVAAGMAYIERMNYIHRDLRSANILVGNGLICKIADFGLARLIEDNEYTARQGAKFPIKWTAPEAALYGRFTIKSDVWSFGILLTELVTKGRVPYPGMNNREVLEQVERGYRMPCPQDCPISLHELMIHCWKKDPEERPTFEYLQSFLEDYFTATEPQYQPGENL
Sequence of Epidermal growth factor receptor (P00533 whole entry, the tested form may be a part): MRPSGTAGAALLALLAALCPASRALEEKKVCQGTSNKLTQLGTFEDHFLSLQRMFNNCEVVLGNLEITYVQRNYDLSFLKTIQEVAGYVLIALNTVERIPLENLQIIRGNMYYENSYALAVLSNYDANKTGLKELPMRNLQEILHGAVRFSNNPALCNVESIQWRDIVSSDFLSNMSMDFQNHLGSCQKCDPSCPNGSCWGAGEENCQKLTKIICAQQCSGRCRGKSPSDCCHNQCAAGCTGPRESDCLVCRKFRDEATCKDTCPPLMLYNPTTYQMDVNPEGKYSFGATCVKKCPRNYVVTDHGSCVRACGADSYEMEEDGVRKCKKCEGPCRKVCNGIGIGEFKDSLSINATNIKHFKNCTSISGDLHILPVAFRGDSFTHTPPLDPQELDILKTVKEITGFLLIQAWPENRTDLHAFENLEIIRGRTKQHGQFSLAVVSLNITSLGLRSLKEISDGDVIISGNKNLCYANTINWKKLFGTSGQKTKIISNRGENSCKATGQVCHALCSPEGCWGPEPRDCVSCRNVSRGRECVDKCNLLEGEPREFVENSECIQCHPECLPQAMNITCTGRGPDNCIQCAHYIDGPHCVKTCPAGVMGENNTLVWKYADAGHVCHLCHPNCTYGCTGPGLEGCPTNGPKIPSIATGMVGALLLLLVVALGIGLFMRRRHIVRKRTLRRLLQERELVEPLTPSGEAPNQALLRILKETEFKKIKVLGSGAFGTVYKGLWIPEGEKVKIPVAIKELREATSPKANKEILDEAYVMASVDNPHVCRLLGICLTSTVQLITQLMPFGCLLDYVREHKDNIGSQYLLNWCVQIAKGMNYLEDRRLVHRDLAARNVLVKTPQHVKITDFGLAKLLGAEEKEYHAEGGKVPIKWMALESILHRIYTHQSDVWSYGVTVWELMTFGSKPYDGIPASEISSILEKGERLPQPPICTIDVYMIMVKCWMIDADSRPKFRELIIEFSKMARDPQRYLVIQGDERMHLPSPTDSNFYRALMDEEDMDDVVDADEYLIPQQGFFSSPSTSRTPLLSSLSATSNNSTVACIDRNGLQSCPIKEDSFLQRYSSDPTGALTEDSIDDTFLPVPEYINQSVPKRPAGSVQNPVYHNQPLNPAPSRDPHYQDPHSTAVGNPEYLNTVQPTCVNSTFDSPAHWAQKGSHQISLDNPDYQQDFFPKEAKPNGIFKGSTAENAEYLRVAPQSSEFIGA
Sequence of Protein kinase C delta type (Q05655 whole entry): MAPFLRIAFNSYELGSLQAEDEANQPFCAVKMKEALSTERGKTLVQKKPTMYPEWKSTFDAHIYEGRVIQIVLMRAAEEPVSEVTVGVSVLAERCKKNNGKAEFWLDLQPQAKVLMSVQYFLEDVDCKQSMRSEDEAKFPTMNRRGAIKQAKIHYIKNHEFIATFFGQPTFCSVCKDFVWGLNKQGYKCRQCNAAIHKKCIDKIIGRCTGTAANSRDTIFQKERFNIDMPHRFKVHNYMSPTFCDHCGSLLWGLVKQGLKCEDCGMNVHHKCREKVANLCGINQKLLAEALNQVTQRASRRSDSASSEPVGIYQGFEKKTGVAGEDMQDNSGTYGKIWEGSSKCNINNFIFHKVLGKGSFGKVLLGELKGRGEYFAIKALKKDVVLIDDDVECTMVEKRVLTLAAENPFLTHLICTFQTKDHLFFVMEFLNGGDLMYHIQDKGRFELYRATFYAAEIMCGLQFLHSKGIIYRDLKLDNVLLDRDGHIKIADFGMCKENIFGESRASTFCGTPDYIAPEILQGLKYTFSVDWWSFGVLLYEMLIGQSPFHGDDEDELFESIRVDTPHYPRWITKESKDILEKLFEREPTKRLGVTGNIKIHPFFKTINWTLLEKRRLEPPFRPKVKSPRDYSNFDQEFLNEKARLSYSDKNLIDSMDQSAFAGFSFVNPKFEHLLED
Sequence of Mitogen-activated protein kinase 1 (P28482 whole entry): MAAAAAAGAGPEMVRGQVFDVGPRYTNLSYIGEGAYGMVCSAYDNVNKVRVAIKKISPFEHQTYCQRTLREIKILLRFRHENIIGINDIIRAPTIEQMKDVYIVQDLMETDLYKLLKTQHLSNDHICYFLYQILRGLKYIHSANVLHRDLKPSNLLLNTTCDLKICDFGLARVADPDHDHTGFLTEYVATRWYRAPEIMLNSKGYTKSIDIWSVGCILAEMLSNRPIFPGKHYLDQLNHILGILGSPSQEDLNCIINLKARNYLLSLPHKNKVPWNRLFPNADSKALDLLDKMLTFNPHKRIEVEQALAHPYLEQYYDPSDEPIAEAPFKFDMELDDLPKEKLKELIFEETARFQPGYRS
Sequence of Cyclin-dependent kinase 1/cyclin B1 (P06493 whole entry): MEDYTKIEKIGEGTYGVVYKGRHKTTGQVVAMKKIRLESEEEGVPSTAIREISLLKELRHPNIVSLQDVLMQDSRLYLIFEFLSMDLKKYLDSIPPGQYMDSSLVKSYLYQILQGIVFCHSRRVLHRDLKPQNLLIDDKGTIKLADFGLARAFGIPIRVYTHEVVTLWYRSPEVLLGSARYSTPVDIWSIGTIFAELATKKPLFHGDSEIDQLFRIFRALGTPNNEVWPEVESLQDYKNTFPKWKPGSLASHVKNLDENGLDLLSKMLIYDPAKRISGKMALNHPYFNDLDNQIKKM
Sequence of Cyclin-dependent kinase 1/cyclin B1 (P14635 whole entry, further chain): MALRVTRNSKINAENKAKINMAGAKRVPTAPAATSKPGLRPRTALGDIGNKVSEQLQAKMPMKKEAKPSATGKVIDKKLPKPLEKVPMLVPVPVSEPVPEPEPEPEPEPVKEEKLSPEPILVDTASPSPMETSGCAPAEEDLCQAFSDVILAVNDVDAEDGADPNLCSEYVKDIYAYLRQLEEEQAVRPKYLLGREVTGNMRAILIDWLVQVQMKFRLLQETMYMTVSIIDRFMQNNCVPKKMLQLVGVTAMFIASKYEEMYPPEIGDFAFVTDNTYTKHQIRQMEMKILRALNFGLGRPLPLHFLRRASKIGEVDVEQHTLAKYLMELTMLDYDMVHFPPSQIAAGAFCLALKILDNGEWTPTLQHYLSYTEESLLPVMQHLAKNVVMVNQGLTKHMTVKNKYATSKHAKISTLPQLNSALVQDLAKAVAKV

COc1ccc(N2Cc3cnc(Nc4ccccc4)nc3N([C@@H]3CC[C@@H](O)C3)C2=O)cc1 (racemic)
Vd [1]: 5.3 L/kg | AUC [2]: 51300 ng·h/mL | Tmax [3]: 30 min | inhibition in vivo at 50 mg/kg [4]: 91% | IC50 [5]: > 125 µM | Tmax [6]: 30 min | AUC/dose [7]: 1510 ng·h/mL/mg/kg | half-life [8]: 180 min | inhibition in vivo at 50 mg/kg [9]: 80% | IC50 [10]: 44 nM | Cmax [11]: 28400 ng/mL | half-life [12]: 360 min | AUC [13]: 4010 ng·h/mL | bioavailability [14]: 65% | Tmax [15]: 30 min | AUC at 120 h [16]: 75500 ng·h/mL | AUC/dose [17]: 1458 ng·h/mL/mg/kg | IC50 [18]: > 125 µM | AUC at 120 h [19]: 30000 ng·h/mL | IC50 [20]: 322 nM | clearance [21]: 23.1 mL/min/kg | IC50 [22]: > 125 µM | Cmax [23]: 7180 ng/mL | AUC at 120 h [24]: 150 µg·h/mL | IC50 [25]: 68 nM | IC50 [26]: 4.2 µM | IC50 [27]: 310 nM | IC50 [28]: 29 nM | IC50 [29]: 3.04 µM | Cmax [30]: 12000 ng/mL | Tmax [31]: 15 min
